Experimental data: ChEMBL document CHEMBL1122201, “Carboxyimamidate, a low-molecular-weight polyelectrolyte with antitumor properties and low toxicity” (1982)
Several values for one entry are separate records, joined by “and”; a condition that tells them apart may be missing. Equal entries are not always repeated.

Legend:
[1] = test system: Mus musculus; assay: Proportion of survivors was determined on the 60th day at a dose of 1200-1500 (mg/kg)/day; format: functional
Procedure, shortened: (§1)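 Lewis lung carcinoma model in mice, groups of 10. Dosing daily on days 1-5, 1-8 or 1-10, ip or subcutaneous. Dose ranges pooled from nine independent experiments run at different levels. ILS is the percent increase in mean life span, excluding cures, over the mean of 3 or 4 untreated control groups of 10. Survivors scored at day 60.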

[2] = test system: Mus musculus; assay: Proportion of survivors was determined on the 60th day at a dose of 158-251 mg/kg/day; format: functional; procedure, shortened: as §1
[3] = test system: Mus musculus; assay: Proportion of survivors was determined on the 60th day at a dose of 2400-2512 (mg/kg)/day; format: functional; procedure, shortened: as §1
[4] = test system: Mus musculus; assay: Proportion of survivors was determined on the 60th day at a dose of 500-600 mg/kg/day; format: functional; procedure, shortened: as §1
[5] = test system: Mus musculus; assay: Proportion of survivors was determined on the 60th day at a dose of 62-75 mg/kg/day; format: functional; procedure, shortened: as §1
[6] = test system: Mus musculus; assay: Proportion of survivors was determined on the 60th day at a dose of 900-1000 mg/kg/day; format: functional; procedure, shortened: as §1
[7] = organism: Mus musculus; assay: Increase in mean life span was measured against ADJ-PC6 plasmacytoma cells; format: functional
Procedure, shortened: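 10^6 Trypan blue-excluding cells implanted ip (P815 sc) in groups of 10 mice: B6D2F1 for L5178Y and P815, BALB/c for ADJ-PC6, C3H for Gardner. Drug given ip in sterile saline, 0.5 mL/mouse, at or below the maximally tolerated dose for the schedule. ILS excludes long-term tumor-free survivors. Animals held 60 days; Student's t test against untreated controls.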

[8] = organism: Mus musculus; assay: Increase in mean life span was measured against B16 melanoma cells; format: functional
[9] = organism: Mus musculus; assay: Increase in mean life span was measured against B16 melanoma cells carcinoma 26; format: functional
[10] = test system: Mus musculus; assay: Ratio of mean tumor volume of treated groups to that of the mean of total untreated controls in the subcutaneous Lewis Lung Carcinoma model at a dose of 100-125 (mg/kg)/day; format: functional
Procedure, shortened: (§2)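 Mice bearing sc Lewis lung carcinoma (groups of 10) received the saline-dissolved agent daily on days 1-5, 1-8 or 1-10, ip or sc. Perpendicular tumor diameters were measured with vernier calipers on day 14, and volume was taken as 0.5 × length × width². T/C is treated mean volume over the mean of all untreated controls (3-4 groups of 10), pooled across experiments as mean ± SE.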

[11] = test system: Mus musculus; assay: Ratio of mean tumor volume of treated groups to that of the mean of total untreated controls in the subcutaneous Lewis Lung Carcinoma model at a dose of 1200-1500 mg/kg/day; format: functional; procedure, shortened: as §2
[12] = test system: Mus musculus; assay: Ratio of mean tumor volume of treated groups to that of the mean of total untreated controls in the subcutaneous Lewis Lung Carcinoma model at a dose of 158-251 (mg/kg)/day; format: functional; procedure, shortened: as §2
[13] = test system: Mus musculus; assay: Ratio of mean tumor volume of treated groups to that of the mean of total untreated controls in the subcutaneous Lewis Lung Carcinoma model at a dose of 2400-2512 (mg/kg)/day; format: functional; procedure, shortened: as §2
[14] = test system: Mus musculus; assay: Ratio of mean tumor volume of treated groups to that of the mean of total untreated controls in the subcutaneous Lewis Lung Carcinoma model at a dose of 300-400 (mg/kg)/day; format: functional; procedure, shortened: as §2
[15] = test system: Mus musculus; assay: Ratio of mean tumor volume of treated groups to that of the mean of total untreated controls in the subcutaneous Lewis Lung Carcinoma model at a dose of 500-600 (mg/kg)/day; format: functional; procedure, shortened: as §2
[16] = test system: Mus musculus; assay: Ratio of mean tumor volume of treated groups to that of the mean of total untreated controls in the subcutaneous Lewis Lung Carcinoma model at a dose of 62-75 mg/kg/day; format: functional; procedure, shortened: as §2
[17] = test system: Mus musculus; assay: Ratio of mean tumor volume of treated groups to that of the mean of total untreated controls in the subcutaneous Lewis Lung Carcinoma model at a dose of 900-1000 mg/kg/day; format: functional; procedure, shortened: as §2
[18] = test system: Mus musculus; assay: Proportion of survivors was determined on the 60th day at a dose of 300-400 (mg/kg)/day; format: functional; procedure, shortened: as §1
[19] = organism: Mus musculus; assay: Tumor weight inhibition against colon carcinoma 38
[20] = organism: Mus musculus; assay: Tumor weight inhibition against colon carcinoma 26
[21] = organism: Mus musculus; assay: Tumor weight inhibition against B16 melanoma cells
[22] = organism: Mus musculus; assay: Tumor weight inhibition against M5076 ovarian tumor
[23] = organism: Mus musculus; assay: Tumor weight inhibition against P815 mastocytoma cells
[24] = test system: Walker carcinosarcoma 256 (Rattus norvegicus); assay: Tumor weight inhibition Walker carcinosarcoma cells against
[25] = organism: Mus musculus; assay: Tumor weight inhibition against EMT6 mammary carcinoma cells
[26] = organism: Mus musculus; assay: Tumor weight inhibition against Nettesheim lung carcinoma cells
[27] = organism: Mus musculus; assay: Tumor weight inhibition against Madison 109 lung carcinoma cells
[28] = organism: Rattus norvegicus; assay: Increase in mean life span was measured against Walker carcinosarcoma cells

SMILES: CC(c1ccccc1)C1C(=O)NC(=O)C1CCC(C(N)=O)C(CCC(CC(=O)O)C(N)=O)C(=O)O.N.N (stereo not drawn)
- Proportion of survivors [1]: 0.21
- Proportion of survivors [2]: 0.04
- Proportion of survivors [3]: 0.13
- Proportion of survivors [4]: 0.12
- Proportion of survivors [5]: 0.03
- Proportion of survivors [6]: 0.21
- ILS [7]: 24%
- ILS [8]: 21% and 11%
- ILS [9]: 7%
- T/C [10]: 0.62
- T/C [11]: 0.16
- T/C [12]: 0.58
- T/C [13]: 0.1
- T/C [14]: 0.4
- T/C [15]: 0.32
- T/C [16]: 0.59
- T/C [17]: 0.17
- Proportion of survivors [18]: 0.09
- TWI [19]: 44
- TWI [20]: 70
- TWI [21]: 74
- TWI [22]: 89
- TWI [23]: 60 and 53
- TWI [24]: 21
- TWI [25]: 14
- TWI [26]: 39
- TWI [27]: 67 and 78 and 50
- ILS [28]: 3%
